What was measured:
[1] = biological target: Mitogen-activated protein kinase 8 (Homo sapiens, UniProt P45983); assay: Inhibition of JNK1
[2] = biological target: c-Jun N-terminal kinase, JNK (Homo sapiens, UniProt P45983+P53779+P45984); assay: Inhibition of TNF-alpha-stimulated cJun phosphorylation in HepG2 cells; type: functional, cell-based
How it was run: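 Cell-based ELISA in HepG2 cells detecting phospho-c-Jun after TNFa stimulation. Inhibition of c-Jun phosphorylation read out and expressed as IC50.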

[3] = biological target: Mitogen-activated protein kinase 9 (Homo sapiens, UniProt P45984); assay: Inhibition of JNK2
Chain of Mitogen-activated protein kinase 9 (P45984 whole entry): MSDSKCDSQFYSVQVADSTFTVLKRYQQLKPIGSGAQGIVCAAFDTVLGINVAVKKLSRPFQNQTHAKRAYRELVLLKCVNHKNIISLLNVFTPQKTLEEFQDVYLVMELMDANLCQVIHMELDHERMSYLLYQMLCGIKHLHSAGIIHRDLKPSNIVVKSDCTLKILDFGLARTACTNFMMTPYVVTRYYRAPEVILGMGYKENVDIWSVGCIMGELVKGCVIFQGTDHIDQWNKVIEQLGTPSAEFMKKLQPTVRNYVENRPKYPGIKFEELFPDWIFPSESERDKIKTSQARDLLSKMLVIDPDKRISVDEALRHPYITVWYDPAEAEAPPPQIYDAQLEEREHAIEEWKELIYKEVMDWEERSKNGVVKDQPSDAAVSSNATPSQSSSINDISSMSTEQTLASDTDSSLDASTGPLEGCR

[4] = Stability in human liver microsome after 30 mins; type: ADME; details: liver microsomes, read-out: Stability
How it was run: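 Parent compound incubated with human liver microsomes for 30 min. Percentage of parent recovered afterwards was measured.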

[5] = biological target: Mitogen-activated protein kinase 1 (Homo sapiens, UniProt P28482); assay: Inhibition of ERK2
Chain of Mitogen-activated protein kinase 1 (P28482 whole entry): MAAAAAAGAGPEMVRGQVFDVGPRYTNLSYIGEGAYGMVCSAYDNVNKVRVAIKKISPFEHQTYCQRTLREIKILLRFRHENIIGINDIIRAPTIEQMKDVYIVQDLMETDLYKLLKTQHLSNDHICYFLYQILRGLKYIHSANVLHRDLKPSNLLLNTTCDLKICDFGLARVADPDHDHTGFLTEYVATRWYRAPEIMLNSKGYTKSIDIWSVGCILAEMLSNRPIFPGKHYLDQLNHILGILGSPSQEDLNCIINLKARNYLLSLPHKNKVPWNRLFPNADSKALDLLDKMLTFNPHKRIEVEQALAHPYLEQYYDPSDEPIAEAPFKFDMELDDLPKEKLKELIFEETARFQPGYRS

MAP kinase p38 = MAP kinase p38 (Homo sapiens, UniProt O15264+Q15759+Q16539+P53778); assay: Inhibition of p38; type: protein assay

Chain of Mitogen-activated protein kinase 8 (P45983 whole entry): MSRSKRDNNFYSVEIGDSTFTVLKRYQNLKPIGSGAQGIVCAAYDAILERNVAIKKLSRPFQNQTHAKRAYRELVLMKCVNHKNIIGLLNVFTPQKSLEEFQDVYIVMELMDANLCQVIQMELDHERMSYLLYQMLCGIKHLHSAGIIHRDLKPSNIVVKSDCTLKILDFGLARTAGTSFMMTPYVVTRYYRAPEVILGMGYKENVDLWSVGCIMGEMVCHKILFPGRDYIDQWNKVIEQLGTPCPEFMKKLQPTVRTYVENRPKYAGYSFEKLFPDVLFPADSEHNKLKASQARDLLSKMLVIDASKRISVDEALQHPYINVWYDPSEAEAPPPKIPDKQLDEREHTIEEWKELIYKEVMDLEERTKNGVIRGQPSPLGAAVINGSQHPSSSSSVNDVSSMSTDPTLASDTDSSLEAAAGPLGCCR

| SMILES | IC50 [1] [µM] | IC50 [2] [µM] | further results |
| --- | --- | --- | --- |
| COc1cc(Cl)cc2c(=O)c3c(C(F)(F)F)nn(C)c3n(O)c12 | > 10 |  |  |
| CCNC(=O)NCCCc1nn(C)c2c1c(=O)c1cc(Cl)ccc1n2O | 0.5 | > 30 |  |
| Cc1nn(C)c2c1c(=O)c1cc(Cl)ccc1n2OC(C)C | > 10 |  |  |
| Cn1nc(C(C)(C)C)c2c(=O)c3cc(Cl)ccc3n(O)c21 | > 10 |  |  |
| Cn1nc(C(F)(F)F)c2c(=O)c3c(Cl)c(Cl)ccc3n(O)c21 | > 10 |  |  |
| CCOn1c2ccc(Cl)cc2c(=O)c2c(C)nn(C)c21 | 2.78 | 10.6 |  |
| Cc1nn(C)c2c1c(=O)c1cc(Cl)ccc1n2OCc1ccccc1 | > 10 |  |  |
| Cc1nn(C)c2c1c(=O)c1cc(Cl)ccc1n2OC1CCCC1 | > 10 |  |  |
| CNC(=O)Cn1nc(C)c2c(=O)c3cc(Cl)ccc3n(O)c21 | 8.77 | > 30 |  |
| Cc1nn(CCO)c2c1c(=O)c1cc(Cl)ccc1n2O | 7.67 | > 30 |  |
| Cn1c2[n+]([O-])c3ccc(Cl)cc3c(=O)c-2c2n1C(=O)NCC2 | 0.29 | 0.85 |  |
| Cc1nn(C)c2c1c(=O)c1cc(-c3ccccc3)ccc1n2O | > 10 |  |  |
| CCn1nc(C)c2c(=O)c3cc(Cl)ccc3n(O)c21 | 4.19 | > 30 |  |
| Cc1nn(C)c2nc3ccc(Cl)cc3c(O)c12 | > 10 |  |  |
| Cc1nn(C)c2c1c(=O)c1cc(Br)ccc1n2O | 0.92 | > 30 |  |
| Cn1nc(-c2ccc(N)cc2)c2c(=O)c3cc(Cl)ccc3n(O)c21 | > 10 |  |  |
| COC(=O)c1nn(C)c2c1c(=O)c1cc(Cl)ccc1n2O | > 10 |  |  |
| CCOC(=O)Cn1nc(C)c2c(=O)c3cc(Cl)ccc3n(O)c21 | 7.64 | > 30 |  |
| Cc1nn(C)c2c1c(=O)c1cc(-c3cc[nH]n3)ccc1n2O | > 10 |  |  |
| CC(C)c1nn(C)c2c1c(=O)c1cc(Cl)ccc1n2O | 2.64 | > 30 |  |
| Cc1nn(CC(=O)O)c2c1c(=O)c1cc(Cl)ccc1n2O | 4.41 | > 30 |  |
| Cc1nn(C)c2c1c(=O)c1ccccc1n2O | > 10 |  |  |
| CN(C)c1cc2c(cc1Cl)c(=O)c1c(C(F)(F)F)nn(C)c1n2O | > 10 |  |  |
| Cn1nc(C(F)(F)F)c2c(=O)c3cc(Cl)c(Cl)cc3n(O)c21 | 5.14 | > 30 |  |
| COn1c2ccc(Cl)cc2c(=O)c2c(C)nn(C)c21 | 4.59 | 19.4 |  |

Now from value to compound, other results behind:

| IC50 [1] [µM] | IC50 [2] [µM] | SMILES | further results |
| --- | --- | --- | --- |
| > 10 |  | Cn1nc(CCC(=O)O)c2c(=O)c3cc(Cl)ccc3n(O)c21 |  |
| 0.75 | > 30 | CNC(=O)CCCc1nn(C)c2c1c(=O)c1cc(Cl)ccc1n2O |  |
| 0.78 | > 30 | CC(=O)NCCc1nn(C)c2c1c(=O)c1cc(Cl)ccc1n2O |  |
|  | > 30 | Cc1nn(C)c2c1c(=O)c1cc(Cl)ccc1n2O | IC50 [3]: 3.1 µM; remaining at 0.5 h [4]: 100%; IC50 [5]: > 50 µM; IC50 (MAP kinase p38): > 50 µM |
| 2.41 | 14.7 | COCCc1nn(C)c2c1c(=O)c1cc(Cl)ccc1n2O |  |
| 1.31 | 26.6 | CCCc1nn(C)c2c1c(=O)c1cc(Cl)ccc1n2O |  |
| 2.83 | > 30 | Cn1nc(CCN)c2c(=O)c3cc(Cl)ccc3n(O)c21 |  |
| 0.43 | > 30 | CCOC(=O)NCCc1nn(C)c2c1c(=O)c1cc(Cl)ccc1n2O |  |
| 0.52 | > 30 | CCCCc1nn(C)c2c1c(=O)c1cc(Cl)ccc1n2O |  |
| 0.96 | 32 | CCc1nn(C)c2c1c(=O)c1cc(Cl)ccc1n2O |  |
| 2.74 | > 30 | Cn1nc(CCCC(=O)O)c2c(=O)c3cc(Cl)ccc3n(O)c21 |  |

— ChEMBL document CHEMBL1147685, “Synthesis and SAR of 1,9-dihydro-9-hydroxypyrazolo[3,4-b]quinolin-4-ones as novel, selective c-Jun N-terminal kinase inhibitors” (Bioorg Med Chem Lett, 2006)
